This is a sample that favours compounds with a hit; in the whole collection about 2.3% have one here.
TRPC4 PAM = allosteric potentiators of mouse TRPC4 channel. HEK293 TRPC4beta/mu-opioid, DAMGO EC20, Fluo-4 Ca2+ flux; stronger effect = higher value. B-score at 10 µM. 0.42% of 310,000 active. AID 2227;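 active means B-score of calcium response area above 5 SD of library B-scores, with initial fluorescence ratio within 5 SD of library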;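 further: B-score of integrated fluorescence ratio over time as area under calcium response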
TRPC4 act = TRPC4 (mouse) channel activation; 0.49% of 310,000 active; HEK293 TRPC4beta/mu-opioid, Fluo4 calcium fluorescence; stronger effect = higher value; AID 2237; Q9QUQ5; B-score at 10 µM;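 active means B-score above 5 SD of library B-scores, and initial fluorescence ratio not above library mean plus 5 SD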;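 further: positive B-score marks a calcium rise read as TRPC4 activation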
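Test system: HEK293 cells stably co-expressing mouse TRPC4beta and mu-opioid receptor | Schedule: Fluo4 dye loading 45 min at room temperature, 110 s recording | Measured by: Kinetic Fluo4 calcium fluorescence, 5 s baseline at 1 Hz | Evaluation: B score of integrated ratio | Controls: Buffer (low) and maximal DAMGO (high)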
TRPC6 activator = activators of mouse TRPC6 channel | Q61143 | HEK293-TRPC6 membrane potential dye fluorescence; stronger effect = higher value | B-score at 10 µM | 0.13% of 310,000 active | AID 2550;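 active means B-score of the integrated fluorescence ratio above library mean plus 3 SD, and starting fluorescence ratio within library mean plus 5 SD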;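 further: higher score means more depolarization so channel activation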
Target sequence (Q61143 whole entry, looked up): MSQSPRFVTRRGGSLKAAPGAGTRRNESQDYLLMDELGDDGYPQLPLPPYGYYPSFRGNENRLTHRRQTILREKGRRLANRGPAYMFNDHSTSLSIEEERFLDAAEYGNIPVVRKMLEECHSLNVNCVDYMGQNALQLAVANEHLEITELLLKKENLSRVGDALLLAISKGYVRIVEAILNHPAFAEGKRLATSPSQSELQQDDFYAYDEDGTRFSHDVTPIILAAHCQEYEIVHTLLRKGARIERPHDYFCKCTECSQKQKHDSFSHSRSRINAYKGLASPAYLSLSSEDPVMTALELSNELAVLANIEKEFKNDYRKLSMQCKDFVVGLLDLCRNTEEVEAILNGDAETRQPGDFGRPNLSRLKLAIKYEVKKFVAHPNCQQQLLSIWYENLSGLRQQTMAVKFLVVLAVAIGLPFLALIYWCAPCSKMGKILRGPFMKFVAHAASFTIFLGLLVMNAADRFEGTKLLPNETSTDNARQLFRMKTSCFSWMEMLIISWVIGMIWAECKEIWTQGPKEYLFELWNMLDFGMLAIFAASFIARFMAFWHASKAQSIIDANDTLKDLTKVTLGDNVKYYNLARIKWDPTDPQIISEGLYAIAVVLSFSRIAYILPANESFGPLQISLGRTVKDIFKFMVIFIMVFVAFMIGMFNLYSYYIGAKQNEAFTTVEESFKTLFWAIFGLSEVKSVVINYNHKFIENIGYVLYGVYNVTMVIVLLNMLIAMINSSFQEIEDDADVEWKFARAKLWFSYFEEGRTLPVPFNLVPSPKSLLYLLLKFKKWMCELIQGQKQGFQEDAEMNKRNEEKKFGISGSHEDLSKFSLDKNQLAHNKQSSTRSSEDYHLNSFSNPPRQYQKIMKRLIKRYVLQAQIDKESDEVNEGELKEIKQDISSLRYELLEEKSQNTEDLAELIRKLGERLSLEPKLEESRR
TRPC6 inh = mouse TRPC6 channel inhibition | Q61143 | HEK293-TRPC6, membrane potential dye, ACh-evoked depolarization; stronger effect = lower value | B-score at 10 µM | 1.1% of 310,000 active | AID 2553;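 active means B-score under library mean minus 3 SD, initial fluorescence not abnormally high, positive integrated signal ratio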;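 further: B-score derived from integrated fluorescence ratio over the kinetic read; more negative B-score means stronger inhibition of depolarization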
TRPC4 inh = blocks the mouse TRPC4 cation channel; B-score at 10 µM; 0.39% of 300,000 active; Q9QUQ5; HEK293 TRPC4beta/mu-opioid, DAMGO-evoked Fluo4 calcium flux; stronger effect = lower value;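 active means B-score over 3 SD under the library average, no early fluorescence shift, positive overall ratio signal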
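material = TRPC4beta/mu-opioid receptor HEK293 cell line | probe or stimulus = sequential submaximal and maximal DAMGO stimulation | compound dosing = one concentration per compound | measured by = Fluo4 Ca2+ flux fluorescence | evaluation = integrated fluorescence ratio relative to baseline, converted to per-well B score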
TRPC4 spec 2 = second check of whether TRPC6 inhibitors also affect mouse TRPC4 | shares compounds with TRPC6 inh | HEK293 TRPC4/MOR, membrane potential dye fluorescence; channel activated by saturating DAMGO dose | inhibition, % at 10 µM | 42% of 920 active;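 active means compounds whose fluorescence signal differed from control wells by over 3 SD, either direction, in both duplicate plates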
TRPC4 spec = tests whether TRPC6 inhibitors also affect mouse TRPC4. shares compounds with TRPC6 inh. HEK293 TRPC4/mu-opioid, membrane potential fluorescence. activity change, negative = inhibition, % at 10 µM. 61% of 920 active;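 active means rise or fall in signal beyond 3 SD of buffer-only wells in both replicate plates, either sign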;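 further: integrated kinetic ratio of fluorescence range over baseline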
HEK293 MPD ctr 2-1 = second check of TRPC6 inhibitor effects in parental HEK293 cells | shares compounds with TRPC6 inh | parental HEK293 membrane potential dye fluorescence; maximal acetylcholine challenge after compound addition | signal change vs control, % at 10 µM | 31% of 920 active;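 active means membrane potential signal moving either way by over 3 SD of the maximum-effect control, in both duplicate plates, meaning non-specific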
HEK293 MPD ctr-1 = checks TRPC6 inhibitor effects in parental HEK293 cells | parental HEK293 membrane potential dye fluorescence | shares compounds with TRPC6 inh | 60% of 920 active | membrane potential signal change, % at 10 µM;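 active means membrane potential signal shifting up or down by more than 3 SD of buffer-only wells, on both duplicate plates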
HEK293 MPD ctr-2 = checks TRPC6 modulator effects in parental HEK293 cells; membrane potential signal change, % at 10 µM; 51% of 2,400 active; membrane potential dye fluorescence; shares compounds with TRPC6 inh;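 active means membrane potential signal moves up or down beyond 5 SD from buffer-only wells, on both duplicate plates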
HEK293 MPD ctr 2-2 = second counter-screen for TRPC6 modulators: effect in parental HEK293 cells | inhibition, % at 10 µM | shares compounds with TRPC6 inh | membrane potential dye fluorescence; after compound, maximal acetylcholine stimulation | 14% of 2,400 active;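 active means membrane potential signal drops by more than 5 SD from the mean control signal, in both duplicate plates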;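 further: plate controls were acetylcholine ECmax control wells for no effect and buffer only wells for full effect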
TRPC4/MOR mod = tests whether TRPC6 modulators also affect mouse TRPC4; shares compounds with TRPC6 inh; HEK293 TRPC4/mu-opioid, membrane potential fluorescence; percent change from control (negative = decrease, positive = increase), % at 10 µM; 69% of 2,400 active;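 active means membrane potential signal moved up or down beyond 5 SD of buffer control wells, in both duplicate plates, actives on both sides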;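 further: plate controls were assay buffer wells for no effect and DAMGO maximal-effect wells for full effect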
TRPC4/MOR inh 2 = second check of whether TRPC6 modulators also affect mouse TRPC4; HEK293 TRPC4/mu-opioid, membrane potential dye fluorescence; stimulated with maximal-effect DAMGO; 55% of 2,400 active; inhibition, % at 10 µM; shares compounds with TRPC6 inh;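 active means drop in membrane potential signal beyond 5 SD of the control wells in both duplicate plates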;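 further: TRPC4 counter screen for TRPC6 hits run under conditions tuned for TRPC6 not TRPC4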
TRPC6 block conf = mouse TRPC6 inhibitor confirmation; inhibition, % at 10 µM; shares compounds with TRPC6 inh; HEK293-TRPC6, membrane potential dye, ACh-evoked depolarization; 43% of 3,300 active; AID 488960;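 active means fluorescence ratio falls more than 5 SD below the full-stimulation control mean, in both duplicate runs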;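 further: integrated fluorescence ratio of peak minus minimum over baseline after agonist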
TRPC6 act confirm = mouse TRPC6 activator confirmation; shares compounds with TRPC6 inh; HEK293-TRPC6 membrane potential dye fluorescence, FDSS; activation, % at 10 µM; 11% of 2,800 active;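 active means ratio signal rise beyond 5 SD above unstimulated control wells' mean, seen in both duplicate runs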;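 further: plate controls were buffer EC0 wells for no effect and acetylcholine ECmax response for full effect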
The depositor's hits bear a star; i = inactive; . = no result given.

SMILES	TRPC4 PAM	TRPC4 act	TRPC6 activator	TRPC6 inh	TRPC4 inh	HEK293 MPD ctr-2	HEK293 MPD ctr 2-2	TRPC4/MOR mod	TRPC4/MOR inh 2	TRPC6 block conf	TRPC6 act confirm	others
CCOc1ccc(NC(=O)C/C(C)=N/NC(=O)COc2ccc(Br)cc2C)cc1	i	i	i	i	i	.	.	.	.	.	.
COc1ccc(/C=C/C(=O)NC(=S)NNC(=O)c2c(-c3ccccc3)noc2C)cc1	i	i	i	i	i	.	.	.	.	.	.
Cc1ccnc(SCC(=O)N2CCN(C(c3ccccc3)c3ccccc3)CC2)n1	i	i	18*	-11*	i	118%*	i	20%*	i	62%*	142%*
CCN(CC)CC#CCC(O)(c1ccccc1)C1CCCC1 (stereo not drawn)	i	i	i	-6.5*	i	156%*	100%*	30%*	i	75%*	.
Cc1cccc(-n2cnc(C(=O)NC3CCCCCC3)c2)n1	i	i	i	-6*	i	i	i	9.0%*	i	i	i
CC(=O)c1ccccc1OCC(O)CN1CCN(CCN2C(=O)c3cccc4cccc(c34)C2=O)CC1 (stereo not drawn)	i	i	i	i	i	.	.	.	.	.	.
O=C(Nc1nc(-c2cccs2)cs1)c1ccc(Cl)cc1	i	i	i	i	i	.	.	.	.	.	.
Cc1ccccc1OCCCc1c(C)n[nH]c1C	i	i	i	i	.	.	.	.	.	.	.
Cc1nccc(-c2cccc(NC(=O)c3ccccc3Cl)c2)n1	i	i	i	i	i	.	.	.	.	.	.
O=[N+]([O-])c1ccc(C[n+]2cccc3c4ccccc4ccc32)cc1	i	i	i	-6*	i	-434%*	i	-61%*	64%*	51%*	i
O=C(CCS(=O)(=O)c1ccccc1)NC1CCCCC1	i	i	i	i	i	.	.	.	.	.	.
CN(C)CCN(Cc1ccco1)C(=O)c1cc2c(Cl)nc3ccccc3c2s1	i	i	i	-5.2*	i	i	i	i	i	i	i
N=c1c(C(=O)NC2CCCC2)cc2c(=O)n3ccccc3nc2n1C1CCCC1	i	i	i	-11*	i	-144%*	62%*	-31%*	58%*	56%*	i
Cc1ccccc1NC(C)C(=O)N/N=C/c1ccccc1OCc1cccc(Br)c1 (stereo not drawn)	i	i	i	-5.2*	i	i	i	i	i	i	i
